In ChEMBL document CHEMBL5260793, “Novel pyrazolo[3,4-d]pyrimidine with 4-(1H-benzimidazol-2-yl)-phenylamine as broad spectrum anticancer agents: Synthesis, cell based assay, topoisomerase inhibition, DNA intercalation and bovine serum albumin studies” (Eur J Med Chem, 2017):
Calls of active or inactive are those of the source. The calls are words filed in the database; no cut-off is given here.

Assays:
[1] = system: Panel prostate (Carcinoma cell lines); assay: Anticancer activity against human Panel prostate (Carcinoma cell lines) assessed as total growth inhibition incubated for 48 hrs by Sulphorhodamine B assay; assay type: functional
Method in brief: (§1)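 NCI-60 five-dose screen. Cells in RPMI 1640 with 5% FBS and 2 mM L-glutamine were plated at 5,000–40,000 cells/well and held 24 h before dosing. Compounds came from DMSO stocks and were given at five concentrations (10-fold or ½-log dilutions) for 48 h at 37 °C. Adherent cells were TCA-fixed and stained with SRB; A515 was read. GI50 was set from growth = 50% and TGI from Ti = Tz, using Tz/C/Ti.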

[2] = target: DNA topoisomerase 2-alpha (Homo sapiens) (UniProt P11388); assay: Inhibition of human DNA topoisomerase II-alpha mediated supercoiled pHOT1 plasmid DNA relaxation at 100 uM incubated for 30 mins by ethidium bromide staining based agarose gel electrophoresis analysis
Method in brief: (§2)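 Reaction buffer: 50 mM Tris-Cl pH 8.0, 120 mM KCl, 10 mM MgCl2, 0.5 mM ATP, 0.5 mM DTT. Each reaction held 500 ng supercoiled pHOT1 and 1 U human Topo IIα, with compound at 10–100 μM, for 30 min at 37 °C. Reactions were stopped with glycerol/EDTA/bromophenol blue, run on 1% agarose in TBE, and stained with ethidium bromide. Etoposide 25 μM was the positive control.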

[3] = system: Panel leukemia (Carcinoma cell lines); assay: Anticancer activity against human Panel leukemia (Carcinoma cell lines) assessed as lethality incubated for 48 hrs by Sulphorhodamine B assay; assay type: functional
[4] = system: Panel CNS (Carcinoma cell lines); assay: Anticancer activity against human Panel CNS (Carcinoma cell lines) assessed as total growth inhibition incubated for 48 hrs by Sulphorhodamine B assay; assay type: functional; method in brief: as §1
[5] = system: Panel breast (Carcinoma cell lines); assay: Anticancer activity against human Panel breast (Carcinoma cell lines) assessed as cell growth inhibition incubated for 48 hrs by Sulphorhodamine B assay; assay type: functional; method in brief: as §1
[6] = target: DNA topoisomerase 2-alpha (Homo sapiens) (UniProt P11388); assay: Inhibition of human DNA topoisomerase II-alpha mediated supercoiled pHOT1 plasmid DNA relaxation at 75 uM incubated for 30 mins by ethidium bromide staining based agarose gel electrophoresis analysis; method in brief: as §2
[7] = system: Panel melanoma (Carcinoma cell lines); assay: Anticancer activity against human Panel melanoma (Carcinoma cell lines) assessed as lethality incubated for 48 hrs by Sulphorhodamine B assay; assay type: functional
[8] = system: Panel colon (Carcinoma cell lines); assay: Anticancer activity against human Panel colon (Carcinoma cell lines) assessed as cell growth inhibition incubated for 48 hrs by Sulphorhodamine B assay; assay type: functional; method in brief: as §1
[9] = system: Panel CNS (Carcinoma cell lines); assay: Anticancer activity against human Panel CNS (Carcinoma cell lines) assessed as lethality incubated for 48 hrs by Sulphorhodamine B assay; assay type: functional
Calf thymus DNA [10] = assay: Displacement of Ethidium bromide from calf thymus DNA/EtBr complex assessed as decrease in fluorescent intensity by fluorescence based EtBr-displacement assay; assay type: nucleic-acid assay; settings: Bos taurus
Method in brief: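 ct-DNA (0–20 μM) was pre-mixed with ethidium bromide, diluted from a 1 mM stock. Compound was then added in 2 μM steps up to 50 μM, with mixing after each addition. Emission was recorded with excitation at 480 nm.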

[11] = Anticancer activity against human Non-small cell lung cancer cell line assessed as total growth inhibition incubated for 48 hrs by Sulphorhodamine B assay; assay type: functional; method in brief: as §1
Albumin = Albumin (Bos taurus, UniProt P02769); assay: Binding affinity to bovine serum albumin assessed as decrease in fluorescence intensity at pH 7.4 at 0 to 30 uM by fluorescence quenching method; settings: cattle
[12] = system: Panel ovarian (Carcinoma cell lines); assay: Anticancer activity against human Panel ovarian (Carcinoma cell lines) assessed as lethality incubated for 48 hrs by Sulphorhodamine B assay; assay type: functional
[13] = system: Panel prostate (Carcinoma cell lines); assay: Anticancer activity against human Panel prostate (Carcinoma cell lines) assessed as cell growth inhibition incubated for 48 hrs by Sulphorhodamine B assay; assay type: functional; method in brief: as §1
[14] = target: T1, DNA topoisomerase 1 (Homo sapiens) (UniProt P11387); assay: Inhibition of human DNA topoisomerase I mediated supercoiled pHOT1 plasmid DNA relaxation upto 100 uM incubated for 30 mins by ethidium bromide staining based agarose gel electrophoresis analysis
T1 sequence (whole entry): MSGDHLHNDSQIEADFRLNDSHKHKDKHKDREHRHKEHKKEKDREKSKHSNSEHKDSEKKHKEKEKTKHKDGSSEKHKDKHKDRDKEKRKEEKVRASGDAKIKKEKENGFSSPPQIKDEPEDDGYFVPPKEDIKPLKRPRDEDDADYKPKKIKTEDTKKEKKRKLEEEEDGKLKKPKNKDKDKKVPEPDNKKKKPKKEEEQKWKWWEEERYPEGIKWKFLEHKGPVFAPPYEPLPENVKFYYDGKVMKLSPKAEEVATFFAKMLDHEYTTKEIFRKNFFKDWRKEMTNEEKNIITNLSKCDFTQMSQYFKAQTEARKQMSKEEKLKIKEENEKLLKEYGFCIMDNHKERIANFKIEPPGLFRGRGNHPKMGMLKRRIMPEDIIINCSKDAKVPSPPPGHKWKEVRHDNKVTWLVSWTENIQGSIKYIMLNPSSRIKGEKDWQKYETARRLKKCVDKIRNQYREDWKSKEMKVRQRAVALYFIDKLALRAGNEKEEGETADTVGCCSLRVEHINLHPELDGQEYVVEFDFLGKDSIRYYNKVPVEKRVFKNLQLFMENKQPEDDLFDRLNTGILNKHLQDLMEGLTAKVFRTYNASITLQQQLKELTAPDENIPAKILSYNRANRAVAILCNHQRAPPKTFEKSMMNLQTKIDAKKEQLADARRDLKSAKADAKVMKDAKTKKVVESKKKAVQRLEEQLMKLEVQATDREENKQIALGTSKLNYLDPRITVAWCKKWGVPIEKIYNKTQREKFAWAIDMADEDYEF

[15] = system: Panel ovarian (Carcinoma cell lines); assay: Anticancer activity against human Panel ovarian (Carcinoma cell lines) assessed as total growth inhibition incubated for 48 hrs by Sulphorhodamine B assay; assay type: functional
[16] = system: Panel melanoma (Carcinoma cell lines); assay: Anticancer activity against human Panel melanoma (Carcinoma cell lines) assessed as cell growth inhibition incubated for 48 hrs by Sulphorhodamine B assay; assay type: functional; method in brief: as §1
[17] = system: Panel breast (Carcinoma cell lines); assay: Anticancer activity against human Panel breast (Carcinoma cell lines) assessed as lethality incubated for 48 hrs by Sulphorhodamine B assay; assay type: functional; settings: read-out: LC50 (the source's name)
[18] = target: DNA topoisomerase 2-alpha (Homo sapiens) (UniProt P11388); assay: Inhibition of human DNA topoisomerase II-alpha mediated supercoiled pHOT1 plasmid DNA relaxation at 50 uM incubated for 30 mins by ethidium bromide staining based agarose gel electrophoresis analysis; method in brief: as §2
[19] = system: Panel colon (Carcinoma cell lines); assay: Anticancer activity against human Panel colon (Carcinoma cell lines) assessed as lethality incubated for 48 hrs by Sulphorhodamine B assay; assay type: functional
[20] = system: Panel breast (Carcinoma cell lines); assay: Anticancer activity against human Panel breast (Carcinoma cell lines) assessed as total growth inhibition incubated for 48 hrs by Sulphorhodamine B assay; assay type: functional; method in brief: as §1
[21] = system: Panel ovarian (Carcinoma cell lines); assay: Anticancer activity against human Panel ovarian (Carcinoma cell lines) assessed as cell growth inhibition incubated for 48 hrs by Sulphorhodamine B assay; assay type: functional; method in brief: as §1
[22] = system: Panel renal (Carcinoma cell lines); assay: Anticancer activity against human Panel renal (Carcinoma cell lines) assessed as total growth inhibition incubated for 48 hrs by Sulphorhodamine B assay; assay type: functional
Calf thymus DNA [23] = assay: Binding affinity to calf thymus DNA assessed as decrease in maximum emission wavelength at pH 7.4 at 10 uM by fluorescence spectroscopy; assay type: nucleic-acid assay; settings: Bos taurus
Method in brief: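 Compound was held constant (10 μM per legend; 20 μM in methods) and titrated with ct-DNA (0–20 μM) in 10 mM phosphate buffer, pH 7.4. Emission spectra were excited at 300 nm, with a buffer-only control. Binding constant came from a Benesi–Hildebrand plot.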

DNA topoisomerase 2-alpha (Homo sapiens), sequence (P11388 whole entry): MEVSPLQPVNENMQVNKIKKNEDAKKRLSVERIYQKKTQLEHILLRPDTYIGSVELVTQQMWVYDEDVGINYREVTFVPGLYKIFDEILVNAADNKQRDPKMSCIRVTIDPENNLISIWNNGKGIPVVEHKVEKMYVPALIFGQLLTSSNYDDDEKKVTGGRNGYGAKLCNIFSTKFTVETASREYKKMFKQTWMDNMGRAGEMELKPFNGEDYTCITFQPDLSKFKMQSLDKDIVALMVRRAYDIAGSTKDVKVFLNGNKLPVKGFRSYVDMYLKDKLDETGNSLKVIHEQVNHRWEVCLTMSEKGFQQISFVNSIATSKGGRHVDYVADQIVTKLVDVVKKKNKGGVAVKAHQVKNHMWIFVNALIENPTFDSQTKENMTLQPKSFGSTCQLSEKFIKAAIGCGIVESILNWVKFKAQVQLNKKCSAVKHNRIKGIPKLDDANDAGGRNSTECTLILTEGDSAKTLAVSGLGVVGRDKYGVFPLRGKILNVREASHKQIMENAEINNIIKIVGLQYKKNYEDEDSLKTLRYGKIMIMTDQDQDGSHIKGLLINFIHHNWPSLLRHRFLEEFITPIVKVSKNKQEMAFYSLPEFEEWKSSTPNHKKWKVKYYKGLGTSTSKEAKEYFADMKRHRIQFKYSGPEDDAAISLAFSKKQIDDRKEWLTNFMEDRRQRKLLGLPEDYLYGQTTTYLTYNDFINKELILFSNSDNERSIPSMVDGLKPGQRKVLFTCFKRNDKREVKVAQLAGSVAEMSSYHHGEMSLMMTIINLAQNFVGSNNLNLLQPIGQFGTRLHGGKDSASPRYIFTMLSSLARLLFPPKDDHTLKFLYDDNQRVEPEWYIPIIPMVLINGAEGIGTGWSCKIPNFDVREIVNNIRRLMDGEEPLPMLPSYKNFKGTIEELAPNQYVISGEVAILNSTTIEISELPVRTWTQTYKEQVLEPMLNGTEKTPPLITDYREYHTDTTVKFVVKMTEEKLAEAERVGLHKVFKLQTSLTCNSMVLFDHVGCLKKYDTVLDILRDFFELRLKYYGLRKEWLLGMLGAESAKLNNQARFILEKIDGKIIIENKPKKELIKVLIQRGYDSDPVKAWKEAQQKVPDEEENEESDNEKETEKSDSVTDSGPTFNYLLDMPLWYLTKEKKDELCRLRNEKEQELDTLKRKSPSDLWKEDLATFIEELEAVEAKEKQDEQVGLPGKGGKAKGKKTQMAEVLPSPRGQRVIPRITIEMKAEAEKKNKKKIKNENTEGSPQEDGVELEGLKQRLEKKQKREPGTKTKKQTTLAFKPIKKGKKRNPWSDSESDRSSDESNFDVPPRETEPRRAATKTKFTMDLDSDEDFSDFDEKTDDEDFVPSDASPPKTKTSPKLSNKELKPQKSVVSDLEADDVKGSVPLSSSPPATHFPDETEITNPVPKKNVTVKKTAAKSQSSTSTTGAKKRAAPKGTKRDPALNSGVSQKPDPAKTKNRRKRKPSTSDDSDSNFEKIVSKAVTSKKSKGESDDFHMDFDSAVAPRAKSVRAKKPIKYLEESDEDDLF
Albumin, sequence (P02769 whole entry): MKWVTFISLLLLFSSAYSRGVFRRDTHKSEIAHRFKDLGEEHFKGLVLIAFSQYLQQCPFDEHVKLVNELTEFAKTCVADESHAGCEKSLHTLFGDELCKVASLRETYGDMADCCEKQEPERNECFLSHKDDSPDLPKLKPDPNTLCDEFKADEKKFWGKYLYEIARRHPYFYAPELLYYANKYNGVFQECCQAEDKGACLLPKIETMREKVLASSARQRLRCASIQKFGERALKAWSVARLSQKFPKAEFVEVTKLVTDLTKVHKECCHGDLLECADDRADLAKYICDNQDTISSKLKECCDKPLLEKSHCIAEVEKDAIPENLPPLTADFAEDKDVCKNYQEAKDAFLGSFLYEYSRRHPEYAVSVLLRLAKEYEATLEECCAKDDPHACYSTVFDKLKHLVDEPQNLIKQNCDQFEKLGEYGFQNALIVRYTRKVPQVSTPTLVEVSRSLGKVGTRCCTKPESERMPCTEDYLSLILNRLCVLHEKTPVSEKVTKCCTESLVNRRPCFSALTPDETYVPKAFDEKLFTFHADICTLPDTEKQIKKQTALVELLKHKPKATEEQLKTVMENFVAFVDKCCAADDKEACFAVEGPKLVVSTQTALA

| SMILES | TGI [1] [µM] | inhibition [2] | LC50 [3] [µM] | TGI [4] [µM] | GI50 [5] [µM] | inhibition [6] | LC50 (lethal concentration 50) [7] [µM] | GI50 [8] [µM] | LC50 (concentration killing 50% of cells) [9] [µM] | Activity (Calf thymus DNA [10]) | TGI [11] [µM] | Activity (Albumin) | LC50 (concentration killing 50% of cells) [12] [µM] | GI50 [13] [µM] | inhibition [14] | TGI [15] [µM] | GI50 [16] [µM] | CC50 [17] [µM] | inhibition [18] | LC50 (lethal concentration, 50% cell kill) [19] [µM] | also measured |
| --- | --- | --- | --- | --- | --- | --- | --- | --- | --- | --- | --- | --- | --- | --- | --- | --- | --- | --- | --- | --- | --- |
| Fc1ccc(Nc2nc(Nc3ccc(-c4nc5ccccc5[nH]4)cc3)c3cn[nH]c3n2)cc1 | 4.14 | Active | > 100 | 5.08 | 1.99 | Active | 6.92 | 1.78 | 20.4 | Active | 5.37 | Active | 28.9 | 1.95 | inactive | 6.77 | 2.8 | 19 | Active | 6.8 | TGI [20]: 4.8 µM; GI50 [21]: 2.49 µM; TGI [22]: 7.35 µM; Activity (Calf thymus DNA [23]): Active |
| OCCN1CCN(c2nc(Nc3ccc(-c4nc5ccccc5[nH]4)cc3)c3cn[nH]c3n2)CC1 | 2.96 | Active | > 100 | 3.26 | 1.8 | Active | 5.83 | 0.72 | 5.72 | Active | 3.23 | Active | 6.09 | 1.49 | inactive | 3.59 | 1.81 | 7.02 | Active | 5.71 | TGI [20]: 3.83 µM; GI50 [21]: 1.84 µM; TGI [22]: 3.26 µM; Activity (Calf thymus DNA [23]): Active |
